Calls of active or inactive are those of the source. No cut-off for these calls is given here.
Target: T1, Bile acid receptor (Homo sapiens) (UniProt Q96RI1)
T1 sequence (whole entry): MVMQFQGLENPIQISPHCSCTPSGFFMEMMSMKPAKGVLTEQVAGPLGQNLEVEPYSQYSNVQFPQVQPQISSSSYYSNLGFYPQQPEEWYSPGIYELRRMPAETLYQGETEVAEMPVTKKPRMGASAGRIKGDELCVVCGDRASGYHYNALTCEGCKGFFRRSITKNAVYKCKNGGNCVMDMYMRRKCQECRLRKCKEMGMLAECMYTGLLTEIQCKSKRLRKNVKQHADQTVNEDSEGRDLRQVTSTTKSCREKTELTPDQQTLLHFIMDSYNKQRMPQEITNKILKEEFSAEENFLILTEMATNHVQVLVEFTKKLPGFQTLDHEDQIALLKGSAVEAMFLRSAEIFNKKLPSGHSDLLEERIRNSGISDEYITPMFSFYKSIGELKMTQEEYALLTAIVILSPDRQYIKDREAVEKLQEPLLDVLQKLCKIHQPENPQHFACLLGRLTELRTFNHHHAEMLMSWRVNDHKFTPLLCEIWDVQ
Assay: Agonist activity at FXR (unknown origin) at 10 uM relative to control
Settings: not given
Outline: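 Nuclear hormone receptor (NHR) transactivation screen at FXR run by Eurofins DiscoverX; test agents at 10 µM.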

Row | SMILES | Activity [%]
1 | CC[C@H]1[C@@H](O)[C@H]2[C@@H]3CC[C@@H]([C@H](C)CCCC(=O)O)[C@H]3[C@H](C)C[C@@H]2[C@@]2(C)CC[C@@H](O)C[C@@H]12 | 23
2 | CC[C@H]1[C@@H](O)[C@H]2[C@@H]3CC[C@@H]([C@H](C)CCC(=O)O)[C@H]3[C@H](C)C[C@@H]2[C@@]2(C)CC[C@@H](O)C[C@@H]12 | 31

Target: T2, G-protein coupled bile acid receptor 1 (Homo sapiens, UniProt Q8TDU6)
T2 sequence (Q8TDU6 whole entry): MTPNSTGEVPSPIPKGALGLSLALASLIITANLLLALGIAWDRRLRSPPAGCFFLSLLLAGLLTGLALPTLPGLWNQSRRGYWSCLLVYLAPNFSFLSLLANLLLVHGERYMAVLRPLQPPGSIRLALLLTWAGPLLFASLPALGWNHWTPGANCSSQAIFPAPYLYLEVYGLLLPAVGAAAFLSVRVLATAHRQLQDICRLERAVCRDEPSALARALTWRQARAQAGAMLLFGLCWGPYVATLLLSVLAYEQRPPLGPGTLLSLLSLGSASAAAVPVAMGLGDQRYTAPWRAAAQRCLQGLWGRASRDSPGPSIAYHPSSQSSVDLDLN
Assay: Agonist activity at human TGR5 expressed in HEK293 cells incubated for 30 mins by SEAP reporter gene based assay
Format: functional, cell-based
Settings: not given
Outline: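 Human TGR5 reverse-transfected 293T/17 cells in serum-free stimulation medium with 1% DMSO received a concentration series in triplicate, 30 min at bench then 7 h at 37 °C, 5% CO2. SEAP luminescence was read after heat inactivation at 65 °C. Response is % of 10 µM LCA, fitted by four-parameter unconstrained nonlinear regression to give EC50. Mean ± SD of three independent experiments.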

Row | SMILES | EC50 [µM]
3 | CC[C@H]1[C@@H](O)[C@H]2[C@@H]3CC[C@H]([C@H](C)CCC(=O)NCCS(=O)(=O)O)[C@H]3[C@H](C)C[C@@H]2[C@@]2(C)CC[C@@H](O)C[C@@H]12 | 5.2
4 | CC[C@H]1[C@@H](O)[C@H]2[C@@H]3CC[C@@H]([C@H](C)CCC(=O)NCCS(=O)(=O)O)[C@H]3[C@H](C)C[C@@H]2[C@@]2(C)CC[C@@H](O)C[C@@H]12 | 0.31
5 | CC[C@H]1[C@@H](O)[C@H]2[C@@H]3CC[C@@H]([C@H](C)CCCC(=O)NCCS(=O)(=O)O)[C@H]3[C@H](C)C[C@@H]2[C@@]2(C)CC[C@@H](O)C[C@@H]12 | 0.27

Target: T3, G-protein coupled bile acid receptor 1 (Homo sapiens) (UniProt Q8TDU6)
T3 sequence (whole entry): T2 sequence (Q8TDU6 whole entry)
Assay: Agonist activity at human TGR5 expressed in HEK293 cells at 10 uM incubated for 30 mins by SEAP reporter gene based assay relative to control
Format: functional, cell-based
Settings: not given
Outline: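 293T/17 cells reverse-transfected with human TGR5 on reporter strips (3.8 × 10^4 cells/well, 20 h), then moved to serum-free DMEM stimulation medium with 1% DMSO. Compound at 10 µM in triplicate, 30 min on the bench, then 7 h at 37 °C. Medium heated 65 °C 30 min, SEAP substrate added, luminescence read. Efficacy is basal-subtracted RLU as % of 10 µM LCA. Mean ± SD of ≥2 independent experiments.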

Row | SMILES | Activity
6 | CC[C@H]1[C@@H](O)[C@H]2[C@@H]3CC[C@H]([C@H](C)CC(=O)O)[C@H]3[C@H](C)C[C@@H]2[C@@]2(C)CC[C@@H](O)C[C@@H]12 | 11%
7 | CC[C@H]1[C@@H](O)[C@H]2[C@@H]3CC[C@H]([C@H](C)CCCC(=O)NCCS(=O)(=O)O)[C@H]3[C@H](C)C[C@@H]2[C@@]2(C)CC[C@@H](O)C[C@@H]12 | inactive
8 | CC[C@H]1[C@@H](O)[C@H]2[C@@H]3CC[C@H]([C@H](C)CCC(=O)O)[C@H]3[C@H](C)C[C@@H]2[C@@]2(C)CC[C@@H](O)C[C@@H]12 | 33%
9 | C[C@H](CC(=O)O)[C@@H]1CC[C@@H]2[C@@H]1[C@H](C)C[C@H]1[C@H]2[C@H](O)C[C@@H]2C[C@H](O)CC[C@@]21C | 4%
10 | CC[C@H]1[C@@H](O)[C@H]2[C@@H]3CC[C@@H]([C@H](C)C(=O)O)[C@H]3[C@H](C)C[C@@H]2[C@@]2(C)CC[C@@H](O)C[C@@H]12 | 10%
11 | C[C@H](CCC(=O)O)[C@H]1CC[C@@H]2[C@@H]1[C@H](C)C[C@H]1[C@H]2[C@H](O)C[C@@H]2C[C@H](O)CC[C@@]21C | inactive
12 | C[C@H](CCCCC(=O)O)[C@H]1CC[C@@H]2[C@@H]1[C@H](C)C[C@H]1[C@H]2[C@H](O)C[C@@H]2C[C@H](O)CC[C@@]21C | inactive
13 | CC[C@H]1[C@@H](O)[C@H]2[C@@H]3CC[C@H]([C@H](C)CC(=O)NCCS(=O)(=O)O)[C@H]3[C@H](C)C[C@@H]2[C@@]2(C)CC[C@@H](O)C[C@@H]12 | inactive
14 | C[C@@H]1C[C@H]2[C@H]([C@@H]3CC[C@@H]([C@H](C)C(=O)O)[C@H]31)[C@H](O)C[C@@H]1C[C@H](O)CC[C@@]12C | 4%
15 | C[C@H](CCCC(=O)O)[C@H]1CC[C@@H]2[C@@H]1[C@H](C)C[C@H]1[C@H]2[C@H](O)C[C@@H]2C[C@H](O)CC[C@@]21C | inactive
16 | C[C@H](CC(=O)NCCS(=O)(=O)O)[C@@H]1CC[C@@H]2[C@@H]1[C@H](C)C[C@H]1[C@H]2[C@H](O)C[C@@H]2C[C@H](O)CC[C@@]21C | 7%
17 | C[C@H](CCCC(=O)O)[C@@H]1CC[C@@H]2[C@@H]1[C@H](C)C[C@H]1[C@H]2[C@H](O)C[C@@H]2C[C@H](O)CC[C@@]21C | 26%

Same assay, conditions: filed as agonist

Row | SMILES | Activity [%]
18 | CC[C@H]1[C@@H](O)[C@H]2[C@@H]3CC[C@H]([C@H](C)CCC(=O)NCCS(=O)(=O)O)[C@H]3[C@H](C)C[C@@H]2[C@@]2(C)CC[C@@H](O)C[C@@H]12 | 99
19 | CC[C@H]1[C@@H](O)[C@H]2[C@@H]3CC[C@@H]([C@H](C)CCCC(=O)O)[C@H]3[C@H](C)C[C@@H]2[C@@]2(C)CC[C@@H](O)C[C@@H]12 | 69
20 | CC[C@H]1[C@@H](O)[C@H]2[C@@H]3CC[C@@H]([C@H](C)C(=O)NCCS(=O)(=O)O)[C@H]3[C@H](C)C[C@@H]2[C@@]2(C)CC[C@@H](O)C[C@@H]12 | 61
21 | C[C@H](CCCCC(=O)O)[C@@H]1CC[C@@H]2[C@@H]1[C@H](C)C[C@H]1[C@H]2[C@H](O)C[C@@H]2C[C@H](O)CC[C@@]21C | 43
22 | CC[C@H]1[C@@H](O)[C@H]2[C@@H]3CC[C@H]([C@H](C)CCCC(=O)O)[C@H]3[C@H](C)C[C@@H]2[C@@]2(C)CC[C@@H](O)C[C@@H]12 | 54
23 | CC[C@H]1[C@@H](O)[C@H]2[C@@H]3CC[C@@H]([C@H](C)CC(=O)O)[C@H]3[C@H](C)C[C@@H]2[C@@]2(C)CC[C@@H](O)C[C@@H]12 | 42
24 | C[C@@H]1C[C@H]2[C@H]([C@@H]3CC[C@@H]([C@H](C)C(=O)NCCS(=O)(=O)O)[C@H]31)[C@H](O)C[C@@H]1C[C@H](O)CC[C@@]12C | 56
25 | CC[C@H]1[C@@H](O)[C@H]2[C@@H]3CC[C@@H]([C@H](C)CC(=O)NCCS(=O)(=O)O)[C@H]3[C@H](C)C[C@@H]2[C@@]2(C)CC[C@@H](O)C[C@@H]12 | 42
26 | CC[C@H]1[C@@H](O)[C@H]2[C@@H]3CC[C@@H]([C@H](C)CCC(=O)O)[C@H]3[C@H](C)C[C@@H]2[C@@]2(C)CC[C@@H](O)C[C@@H]12 | 62
27 | C[C@H](CCC(=O)NCCS(=O)(=O)O)[C@@H]1CC[C@@H]2[C@@H]1[C@H](C)C[C@H]1[C@H]2[C@H](O)C[C@@H]2C[C@H](O)CC[C@@]21C | 61
28 | C[C@H](CCCC(=O)NCCS(=O)(=O)O)[C@@H]1CC[C@@H]2[C@@H]1[C@H](C)C[C@H]1[C@H]2[C@H](O)C[C@@H]2C[C@H](O)CC[C@@]21C | 62
29 | CC[C@H]1[C@@H](O)[C@H]2[C@@H]3CC[C@@H]([C@H](C)CCC(=O)NCCS(=O)(=O)O)[C@H]3[C@H](C)C[C@@H]2[C@@]2(C)CC[C@@H](O)C[C@@H]12 | 99
30 | CC[C@H]1[C@@H](O)[C@H]2[C@@H]3CC[C@@H]([C@H](C)CCCC(=O)NCCS(=O)(=O)O)[C@H]3[C@H](C)C[C@@H]2[C@@]2(C)CC[C@@H](O)C[C@@H]12 | 99
